Calls of active or inactive are those of the source. The calls are words filed in the database; no cut-off is given here.

Series [1] deals with T1, Proteinase-activated receptor 1 (Homo sapiens, UniProt P25116).
T1 sequence (P25116 whole entry): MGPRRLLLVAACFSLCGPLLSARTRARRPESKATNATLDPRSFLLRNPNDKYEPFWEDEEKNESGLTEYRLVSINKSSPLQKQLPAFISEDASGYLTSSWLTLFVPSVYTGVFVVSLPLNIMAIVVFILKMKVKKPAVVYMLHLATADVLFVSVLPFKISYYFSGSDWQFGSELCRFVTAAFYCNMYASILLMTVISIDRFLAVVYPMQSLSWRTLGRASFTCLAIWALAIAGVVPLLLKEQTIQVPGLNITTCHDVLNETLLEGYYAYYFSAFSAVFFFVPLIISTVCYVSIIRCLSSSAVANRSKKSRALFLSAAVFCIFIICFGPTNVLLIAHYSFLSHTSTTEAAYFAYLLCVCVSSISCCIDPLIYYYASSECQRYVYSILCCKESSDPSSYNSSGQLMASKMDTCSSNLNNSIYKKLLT
The series can be described thus: Displacement of [3H]haTRAP from PAR1 in human platelet membrane. The format is cell membranes. In a few lines: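 Membranes from human platelets as the PAR-1 source, with tritiated high-affinity thrombin receptor activating peptide ([3H]haTRAP) as radioligand; IC50 reported ± SEM, n = 2.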
(In general: Loss of bound radioactivity is the signal in a displacement assay; it reports binding, not function.)

Series [2] is described as follows: AUC (0 to 6 hrs) in rat at 10 mg/kg, po. Format: ADME, organism-based. The arrangement: time < 6 hr, dose 10 mg/kg, route oral. As to conditions: plasma. In a few lines:
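Rats given a single 10 mg/kg oral dose in 0.4% methylcellulose; plasma levels followed for 6 h and exposure reported as AUC from 0 to 6 h in ng·hr/mL.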

Series [3] has as its system Cynomolgus monkey. Kind of series: Ex vivo inhibition of haTRAP-induced platelet aggregation in cynomolgus monkey at 3 mg/kg, po after 6 hrs. The following applies: Macaca fascicularis. Format: functional. In a few lines:
(§1)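 Conscious, chaired cynomolgus monkeys dosed orally at 3 mg/kg in 20% PEG-HPBCD; blood drawn at 1 h intervals to 6 h, then at 24 h; haTRAP added ex vivo as agonist; aggregation read in a whole blood aggregometer, reported as percent reduction.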

The nature of series [4]: Bioavailability in cynomolgus monkey at 3 mg/kg, po. The format is ADME, organism-based, Macaca fascicularis. The following applies: in vivo.
Series [5] in a line: Cmax in po dosed cynomolgus monkey. Format: ADME, organism-based, Macaca fascicularis. The arrangement: route oral. As to conditions: in vivo.
Series [6] is described as follows: Half life in iv dosed cynomolgus monkey. Format: ADME, organism-based, Macaca fascicularis. The following applies: in vivo.
The nature of series [7]: Tmax in cynomolgus monkey. Format: ADME, organism-based, Macaca fascicularis. The following applies: in vivo.
The species entered for series [8] is Mus musculus. Kind of series: Effect on liver weight in mouse. Format: functional, organism-based. In a few lines: (§2)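 Mouse P450 enzyme induction model run for 8 days at doses up to 100 mg/kg; end points were liver weight, liver-to-body weight ratio and spectral CYP450.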
The species named for series [9] is Mus musculus. The series can be described thus: Effect on liver to body weight ratio in mouse. Format: functional, organism-based. In a few lines:
as §2

Series [10] concerns Cynomolgus monkey. The series can be described thus: Ex vivo inhibition of haTRAP-induced platelet aggregation in cynomolgus monkey at 3 mg/kg, po 24 hrs. Format: functional. As to conditions: Macaca fascicularis. The essentials:
as §1

For `CCOC(=O)N1CC[C@@H]2[C@H](C[C@H]3C(=O)O[C@H](C)[C@H]3[C@H]2/C=C/c2ccc(-c3cccc(F)c3)cn2)C1`, the IC50 in series [1] was determined as 10.5 nM. For the same molecule, in [1], the Ki was 4.5 nM. For the same molecule, the exposure AUC(0-t) at 6 h in [2] turned out to be 2220 ng·h/mL. The values for the inhibition in vivo at 3 mg/kg in the series on Cynomolgus monkey [3] and in the series on Cynomolgus monkey [10] were 100% and 70%, respectively. For the same molecule, the bioavailability in [4] was 62%. This molecule returned a Cmax in [5] of 990 nM. The molecule further gave a half-life in series [6] of 6.2 h. Also, the Tmax in series [7] is 0.7 h. The outcome in the series filed under Mus musculus [8] and in the series listed under Mus musculus [9] was inactive.

For orientation: IC50 means the point on the concentration scale where inhibition reaches its midpoint. Usually Ki stands for the equilibrium dissociation constant of an inhibitor or competing ligand from its target. As usually defined, the AUC(0-t) is exposure summed from dosing to a finite time, without extrapolation to infinity. The inhibition in vivo is how much of the control response was suppressed. The term bioavailability denotes the share of a dose that reaches the circulation, judged against a reference dose that is usually intravenous. One may read the Cmax as the peak of the concentration-time curve. A word on the half-life: it is the time in which the quantity being followed falls by half. By Tmax is commonly meant the time at which the peak concentration occurs.
